Screening results as filed in PubChem BioAssay.
Most compounds without a hit are left out; they make up all but 2.3% or so of the library.
OXTR potentiator: human OXTR potentiation; P30559; CHO-OTR cells, Fluo-8 calcium fluorescence, potentiator mode; 0% = oxytocin EC15, 100% = EC100; activation, % at 3 µM; actives 0.061% (n = 320,000);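 active means activation above that plate's cutoff, the mean activation of tested compounds plus 3 SD, cut at about 6.6% in these data, passing the limit was not always enough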;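 further: 100% uses oxytocin at 75 nM as the full agonist control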
Target sequence (P30559 whole entry, looked up): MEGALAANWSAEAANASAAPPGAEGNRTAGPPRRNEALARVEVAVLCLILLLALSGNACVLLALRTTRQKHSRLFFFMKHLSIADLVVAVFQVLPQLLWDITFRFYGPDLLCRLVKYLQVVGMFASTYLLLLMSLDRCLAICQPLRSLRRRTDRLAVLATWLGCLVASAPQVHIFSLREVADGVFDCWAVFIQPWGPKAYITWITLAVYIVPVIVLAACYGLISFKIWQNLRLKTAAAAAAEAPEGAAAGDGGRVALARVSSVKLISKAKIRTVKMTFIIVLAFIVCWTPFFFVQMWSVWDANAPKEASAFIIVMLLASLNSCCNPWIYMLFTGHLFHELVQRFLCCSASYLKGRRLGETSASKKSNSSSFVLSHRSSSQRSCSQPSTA
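Material: human OTR in CHO cells. Compound: 3.0 µM, one dose. Timing: compound 6 min at room temperature before oxytocin, 100 s read. Evaluation: % activation of max/min ratio relative to oxytocin controls. Replication: single well per compound, singlicate. Signal: Fluo-8 calcium dye fluorescence.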
TAAR1 agonist: human TAAR1 agonism; actives 0.99% (n = 360,000); Q96RJ0; CHO RD-HGA16 TAAR1, Fluo-8 calcium fluorescence; vehicle wells 0%, saturating PEA agonist 100%; activation, % at 3 µM;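 active means activation above the mean activation of all test compounds in the run plus 3 SD, cut at about 38% in these data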
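System: CHO RD-HGA16 cells carrying human TAAR1 plus Gα16; Incubation: 17-24 h seeding, 75 min 37 °C dye, 30 min RT; Measured by: Fluo-8 fluorescence, 5 s baseline then 140 s kinetic read; Control set: DMSO and PEA EC100; Replication: single well for each compound.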
OXTR agonist: human OXTR agonism; activation, % at 3 µM; AID 2435; actives 0.32% (n = 320,000); P30559; CHO-OTR cells, Fluo-8 calcium fluorescence; normalized: DMSO 0%, oxytocin 100%;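 active means activation above the mean of all tested compounds plus 3 SD, cutoff set per screening run, cut at about 20% in these data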;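 further: peak over basal fluorescence ratio from a 100 s FLIPR kinetic read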
V1R ag counter: activates human V1a receptor in oxytocin agonist counter-screen; CHO-V1R cells, Fluo-8 calcium fluorescence, agonist mode; 0% DMSO, 100% 3 nM vasopressin; activation, % at 3 µM; actives 0.25% (n = 320,000); AID 2797;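 active means activation above the mean activation of all tested compounds plus 3 SD, per screening run, cut at about 20% in these data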;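 further: signal is peak over basal fluorescence ratio across a 100 second FLIPR read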
TAAR1 antag: antagonists of human TAAR1; Q96RJ0; CHO RD-HGA16 TAAR1, Fluo-8 calcium fluorescence, antagonist; inhibition, % at 3 µM; actives 1.5% (n = 360,000);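 active means inhibition above a per-plate cutoff, the mean inhibition of test compounds on that plate plus 3 SD, cut at about 49% in these data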;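 further: 0% = DMSO plus EC80 beta-PEA response and 100% = DMSO alone without agonist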
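test system = CHO RD-HGA16 cells bearing hTAAR1 | replication = singlicate | controls = DMSO-only wells and EC80 β-PEA-stimulated wells | reagent = EC80 β-phenethylamine stimulus | read-out basis = percent inhibition of PEA-evoked calcium signal, max/basal emission ratio | schedule = seeding 17-24 h prior, 75-min 37 °C, 30-min RT dye loading | signal = kinetic Fluo-8 calcium fluorescence measurement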
* = called active by the depositor; . = not tested or not shown.

SMILES	OXTR potentiator	TAAR1 agonist	OXTR agonist	V1R ag counter	TAAR1 antag
COc1cccc(COC(=O)Nc2ccccc2)c1OC	.	-1	.	.	-14
COc1ccc(S(=O)(=O)N2CCCC2CNC(=O)C(=O)NCc2ccccc2)cc1 (stereo not drawn)	-7	1	-1	0	-4
c1ccc(COc2ccc(Nc3ncnc4nc[nH]c34)cc2)cc1	-8	10	3	5	56*
CCOCCOc1cccc(C(=O)NC(C)c2ccc3ccccc3c2)c1 (stereo not drawn)	-3	1	-2	1	21
CCc1cccc2cc3c(N)c(C(=O)Nc4ccc(S(=O)(=O)N5CCCC5)cc4)sc3nc12	-7	17	9	9	65*
O=C(Nc1cccc([N+](=O)[O-])c1)c1ccc(CSc2ccccc2)cc1	-9	15	1	1	52*
COc1ccc(C(=O)Nc2cccc(-c3csc(C)n3)c2)cc1S(=O)(=O)N1CCCC1	0	21	-2	2	52*
Cc1ccc([C@H]2C[C@H](O)[C@@H](n3cc(C4CC4)nn3)CN2Cc2cccs2)cc1	.	41*	.	.	41
O=C(N/N=C/c1cccnc1)c1cccc(NC(=O)c2ccccc2Cl)c1	-5	6	0	0	6
CC(NS(=O)(=O)OCC(Cl)(Cl)Cl)c1ccc(C(C)(C)C)cc1 (stereo not drawn)	-15	9	-1	2	52*
CCc1ccc(OCc2n[nH]c(=S)n2C(C)CCCC(C)C)cc1 (stereo not drawn)	-3	5	2	2	-11
CN(C(=O)c1cccc(NC(=O)Cc2ccc([N+](=O)[O-])cc2)c1)C1CCCC1	-7	8	6	6	10
O=C(NNc1ccccc1[N+](=O)[O-])Nc1ccc(F)cc1	-10	42*	0	0	15
CCCCOc1ccc(C(=O)NC2CCCCN(CCC)C2=O)cc1 (stereo not drawn)	.	-2	.	.	-5
COc1cc(NC(=O)c2ccc(S(=O)(=O)N(C)c3ccccc3OC)cc2)cc(OC)c1	-8	2	2	2	43
CC1CCCN(C(=S)Nc2ccc(S(=O)(=O)N3CCCCC3)cc2)C1 (stereo not drawn)	-7	29	2	1	-30
COc1ccc(N(Cc2cc3cc(OC)ccc3[nH]c2=O)S(=O)(=O)c2ccc(NC(C)=O)cc2)cc1	-12	29	1	0	58*
CNC(=O)c1cc(Oc2ccc(NC(=O)Nc3ccc(Cl)c(C(F)(F)F)c3)cc2)ccn1	-10	44*	17	13	47
COc1ccc(OC2C(=O)N(Cc3ccc(F)cc3)C2c2ccc(OC)c(OC)c2)cc1 (stereo not drawn)	-8	5	-1	0	28
Cc1cc(C)cc(NC(=O)c2nnn(Cc3cc(C)ccc3C)c2N)c1	-27	.	35*	42*	.
O=C1NC[C@@H](c2ccccc2)OC(=O)[C@@H](Cc2ccc(F)cc2)C/C=C\C[C@@H]1CC(=O)N(CCO)Cc1ccccc1	-10	38*	5	3	69*
CCC(C)(C)NC(=O)C(C(C)C)N(CC1CCCO1)C(=O)CNS(=O)(=O)c1ccccc1 (stereo not drawn)	0	1	0	0	-9
CCCCOc1ccc(Br)cc1CSC(=N)N	.	103*	.	.	73*
CCN(CCNC(=O)C1CCN(Cc2nc(-c3ccc(Cl)cc3)oc2C)CC1)c1ccccc1	-8	13	17	12	6
O=C(COC(=O)c1ccc(N2CCOCC2)c([N+](=O)[O-])c1)Nc1ccc2c(c1)OCO2	-4	3	5	4	16
SMILES	OXTR potentiator	TAAR1 agonist	OXTR agonist	V1R ag counter	TAAR1 antag
COc1ccc(CCNc2ncnc3sccc23)cc1OC	-12	11	17	10	32
CCOC(=O)C1CCCN(Cc2nc3ccc([N+](=O)[O-])cc3c(=O)n2-c2ccc(OC)cc2OC)C1 (stereo not drawn)	5	46*	-1	-1	69*
CCC(C)(C)NC(=O)CCCSc1nc2ccccc2[nH]1	-9	1	0	0	-15
CCN(Cc1ccccc1)S(=O)(=O)c1ccc(C(=O)N(CCCN(C)C)c2nc3ccc(F)cc3s2)cc1	-11	41*	5	1	40
Cc1cnn(Cc2cccnc2)c1N	-1	1	-1	-1	15
COc1ccc(N(CC(=O)N2CCc3ccccc3C2)S(C)(=O)=O)cc1	-5	42*	0	1	2
Cc1cc(O)ccc1C1(c2ccc(O)cc2C)OC(=O)c2ccccc21	-8	31	7	6	14
O=C(CSc1nc(=O)n(CCCN2CCOCC2)c2c1CCC2)Nc1ccccc1F	-6	5	-1	0	-12
C/C=C(\C)CN1CCC(Oc2cccc(C(=O)NCc3ccccn3)c2)CC1	-3	1	0	1	0
CCCCSc1ccc2nc(-c3ccc(C#N)cc3)cn2c1	-16	19	-1	2	50*
CC(C)(C)C(=O)O/N=C(\N)COc1cccc(Cl)c1	-6	3	-2	0	-19
C(=N\Nc1nc(-c2cccnc2)nc2ccccc12)/c1ccccc1	-2	9	-2	-1	41
CN(C)CCn1nnc2c(=O)oc3ccccc3c21	-8	5	0	-1	4
O=C(Cc1ccc(Cl)cc1Cl)NCC1(N2CCOCC2)CCCCC1	-15	0	-1	0	-8
CC(C)C[C@H](NC(=O)c1[nH]cnc1C(=O)Nc1ccc(CNC(=O)OC(C)(C)C)cc1)C(=O)OCc1ccccc1	-9	16	1	1	53*
C=Cc1ccc(Cn2c(C)c(C(=O)NCc3cccc([N+](=O)[O-])c3)sc2=O)cc1	.	3	.	.	44
CCCCC[C@@H](/C=C/C1C(=O)C=C[C@H]1C/C=C\CCCC(=O)OC)OC(C)=O (stereo partly drawn)	.	4	.	.	50*
C[C@@H](O)CNC(=O)c1[nH]cnc1C(=O)Nc1ccc(CNC(=O)OC(C)(C)C)cc1	.	8	.	.	49*
CCCOc1cc(N(CC)CC)ccc1/C=C(/C#N)c1nc2ccc(C)cc2[nH]1	-14	41*	33*	27*	77*
CC(N=C1NC(C)(C)Cc2ccccc21)C(=O)O (stereo not drawn)	-10	8	0	1	-9
CCn1c(SCC(=O)c2[nH]c(C)c(C(C)=O)c2C)nnc1-c1cccs1	-8	22	12	6	21
CC(C)(C)OC(=O)N1CCC(C(=O)N[C@H](C(=O)O)c2ccccc2)(c2ccccc2)CC1	-5	3	0	1	-3
